# Compound activity as filed in PubChem.
# An excerpt weighted towards active compounds, which were near 3.6% of everything screened.
# Hsp70 activator: Hsp70 transcriptional activation, primary screen | hit rate 0.04% among 200,000 | activation, % at 10 µM | HeLa Hsp70 promoter luciferase reporter, luminescence; scaled: vehicle 0, proteasome-inhibitor control 100%;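 active = activation above the mean across all tested compounds plus 3 SD, cutoff set per campaign, cut at about 5.5% in these data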;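 note: 100% = MG132 at 30 µM as the positive control and 0% = DMSO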
# HSF1 inh: HSF1 inhibition; NIH3T3-HGL HSE-luciferase, MG132-induced, luminescence 8 h; stronger effect = lower value; hit rate 0.77% among 300,000; activity change, negative = inhibition, % at 7.5 µM (by protocol);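 active = more than half of replicate wells show activity change below -50%, luminescence cut by over half; inconclusive = some wells, but at most half, below -50%; inactive = no replicate well below -50%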;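 note: luciferase reports HSF-1 transcriptional activity via heat shock element; 0% = median of DMSO wells and -100% = zero luminescence signal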
# AHR activator: human AHR activation. P35869. AHR-responsive luciferase reporter cells, luminescence. activation, % at 5 µM. hit rate 2.5% among 320,000; in the data active = activation above about 47%;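 note: 0% = vehicle wells and 100% = reference agonist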
# Target sequence (P35869 whole entry, looked up): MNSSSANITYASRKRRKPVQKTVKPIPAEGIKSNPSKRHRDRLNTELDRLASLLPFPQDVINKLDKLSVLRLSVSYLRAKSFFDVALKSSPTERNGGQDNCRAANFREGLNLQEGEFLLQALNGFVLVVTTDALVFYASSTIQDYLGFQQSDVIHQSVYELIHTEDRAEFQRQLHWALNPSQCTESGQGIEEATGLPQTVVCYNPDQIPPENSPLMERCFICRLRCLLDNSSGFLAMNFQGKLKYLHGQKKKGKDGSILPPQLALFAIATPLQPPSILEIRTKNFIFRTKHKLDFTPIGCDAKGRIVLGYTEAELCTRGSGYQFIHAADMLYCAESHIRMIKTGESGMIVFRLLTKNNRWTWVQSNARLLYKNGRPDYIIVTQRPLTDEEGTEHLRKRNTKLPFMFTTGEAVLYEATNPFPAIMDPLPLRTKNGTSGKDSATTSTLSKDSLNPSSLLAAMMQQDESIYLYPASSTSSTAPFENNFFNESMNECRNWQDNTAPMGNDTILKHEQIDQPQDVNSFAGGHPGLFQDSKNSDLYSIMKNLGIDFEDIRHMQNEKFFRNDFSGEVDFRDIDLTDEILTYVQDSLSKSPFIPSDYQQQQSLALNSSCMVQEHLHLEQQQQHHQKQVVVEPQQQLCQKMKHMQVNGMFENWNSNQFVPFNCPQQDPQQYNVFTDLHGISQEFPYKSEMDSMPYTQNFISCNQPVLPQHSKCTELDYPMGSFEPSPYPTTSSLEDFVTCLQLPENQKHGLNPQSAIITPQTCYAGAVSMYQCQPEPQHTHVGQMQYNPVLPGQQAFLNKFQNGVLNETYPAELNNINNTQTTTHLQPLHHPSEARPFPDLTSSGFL
# PolyA inhibitor: inhibitors of polyadenylation in S. cerevisiae. hit rate 0.02% among 300,000. activity score, % at 12 µM. S. cerevisiae SKY197-pL101 polyadenylation reporter, beta-gal luminescence; efflux-impaired pdr1/pdr3 knockout yeast; score 100 = 6 SD above DMSO. AID 1875;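 active = lowest replicate activity score at least 50, where 100 means six control SD above control mean; inconclusive = lowest score under 50 but half or more replicates reach 50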;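 note: yeast exposed to compound for 9 h at 30 °C; higher score means more reporter readthrough which indicates perturbed polyadenylation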
# STAT3 activator: increases IL-6 driven STAT3 reporter signal; U3A cells, IL-6 STAT3-luciferase reporter, luminescence; 100% = signal with IL-6 EC80 alone; activation (% of control), % at 5.6 µM; hit rate 0.91% among 190,000; AID 871;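 active = activation above the screen-wide mean of compound activation plus 3 SD, cut at about 130% in these data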;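 note: 0% = background luminescence of wells with medium and substrate only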
#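 Material: STAT1-lacking human U3A cells, STAT3 luciferase reporter | Benchmarks: IL-6-only wells as 100% reference | Probe or stimulus: IL-6 (33 ng/mL) | Timing: Compound 1 h, then IL-6 6 h at 37 °C | Detection: Luminescence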
# PERK inh: inhibitors of human PERK kinase; Q9NZJ5; CHO PERK-DD fusion, SEAP luminescence translation reporter; inhibition, % at 5.6 µM; hit rate 0.17% among 220,000; AID 1416;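 active = inhibition above the mean inhibition of all tested compounds plus 3 SD, set separately per screening campaign, cut at about 2.9% in these data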;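 note: PERK kinase domain activated by AP20187 dimerizer at 100 nM; 0% = DMSO with dimerizer and 100% = rapamycin at 8.4 µM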
# * = called active by the depositor; ? = inconclusive; . = no result shown.
SMILES,Hsp70 activator,HSF1 inh,AHR activator,PolyA inhibitor,STAT3 activator,PERK inh
CSc1ccccc1NC(=O)C1=CC(c2ccc(C)cc2)=NS(=O)(=O)N1C,.,-56.5*,12.5,-4.6,.,.
O/N=C/c1ccc2ccccc2n1,.,3.0,3.2,-5.6,.,0.3
COc1ccc(OC)c(/C=N/Nc2nncn2/N=C/c2cc(OC)ccc2OC)c1,-0.3,38.2,51.1*,11.9,107.4,0.1
COC(=O)c1cc2ccsc2n1Cc1nc(-c2ccc(Cl)cc2)oc1C,-0.1,-78.8*,6.1,-6.2,104.2,1.4
Cc1c(C(=O)Nc2ccc(F)cc2)sc2ncn(CC(=O)N3CCCCC3)c(=O)c12,.,-54.7*,41.6,-19.8,.,.
CC(NC(=O)c1cc(-c2ccncc2)nc2ccc(Cl)cc12)C1CCCO1 (configuration not stated),.,-7.0,16.3,-12.4,.,.
COC(=O)CCC(=O)Nc1ccc(S(=O)(=O)Nc2cc(OC)nc(OC)n2)cc1,.,0.2,73.5*,-1.6,.,.
CN(C)S(=O)(=O)c1ccc(NC(=O)COc2ncnc3sccc23)cc1,0.0,0.5,2.2,-9.3,100.6,-0.8
CCN(C(=O)CSc1nc(C)nc2sc(C)c(C)c12)c1ccc(F)cc1,.,.,0.1,.,.,.
O=C(Oc1ccccc1/C=C\C(=O)c1cc2ccccc2o1)c1cccc(F)c1,-0.2,198.8,70.0*,-5.8,127.1,0.8
c1ccc(-c2noc(-c3ccccc3-c3ccccc3)n2)cc1,-0.2,0.8,61.8*,-29.5,89.1,1.6
Cc1nc2ccc(NS(=O)(=O)c3c(F)cc(F)cc3Br)cc2s1,.,.,3.7,.,.,.
CC(=O)Nc1ccccc1OCc1nnc(-c2ccc(Cl)cc2)o1,0.1,19.1,17.2,-6.4,91.8,-0.3
O=C1CCC(=O)N1CCSC(=S)N1CCSCC1,.,-0.3,-0.4,18.3,.,1.1
CCc1ccc2[nH]c(C(=O)Nc3ccc(F)cc3Br)cc2c1,.,-0.6,48.6*,-8.3,.,.
Cc1[nH]c2ccccc2c1-c1csc(NC(=O)CSCCO)n1,0.0,-7.6,49.8*,-2.6,93.6,0.2
COc1ccc(NC(=O)c2cc3ccccc3o2)cc1OC,.,14.4,-0.7,-1.4,.,.
CC1CCN(CCC(=O)N/N=C/c2ccc([N+](=O)[O-])cc2)CC1,-0.3,6.2,2.5,-2.9,100.8,0.5
COC(=O)c1ccc(/C=N/NC(=S)NCCN2CCOCC2)cc1,-0.3,2.5,15.6,-3.7,101.0,-0.3
CCN1CCN(C(=O)c2cc3sccc3n2CC(=O)c2ccccc2)CC1,-0.3,-9.3,5.8,1.6,103.4,-2.4
CCOC(=O)N1CCN(C(=O)c2cccn3c(=O)c4sccc4nc23)CC1,-0.2,.,1.6,.,103.7,0.5
O=C(NNC(=O)c1ccccc1F)c1cccc(-n2cccc2)c1,.,2.5,4.3,-18.7,.,.
CC(=O)Nc1sc2c(c1-c1nc3ccccc3s1)CN(C(C)C)CC2,.,.,73.7*,.,.,.
COc1cc(/C=N/Nc2nncn2/N=C/c2ccc(O)c(OC)c2)ccc1O,0.0,11.0,15.1,6.8,100.3,0.4
O=C(CN1CCCC1c1cccs1)N1CCN(S(=O)(=O)c2cccc(F)c2)CC1 (configuration not stated),.,.,2.5,.,.,.
SMILES,Hsp70 activator,HSF1 inh,AHR activator,PolyA inhibitor,STAT3 activator,PERK inh
COc1ccc(NC(=O)c2nc[nH]c2C(=O)NCC(=O)OC(C)(C)C)cc1,.,-2.5,34.2,0.9,.,.
CCNC(=O)c1ccccc1SCc1ccccc1,-0.2,-3.5,11.2,13.5,102.3,1.3
CN1CCN(/N=C/c2nc(-c3ccccc3Cl)n3ccccc23)CC1,-0.3,-1.6,25.1,12.7,105.3,0.2
Cc1ccc(-c2csc(N(CC3CCCO3)C(=O)c3ccco3)n2)cc1 (configuration not stated),-0.3,10.8,50.6*,-12.4,99.2,-0.7
Cc1ccc2nc(SCn3nnc4ccccc4c3=O)[nH]c2c1,-0.2,29.5,74.8*,-11.4,124.1,-0.4
O=C(c1ccco1)N1CCN(Cc2nnc(-c3cccc(Br)c3)o2)CC1,.,9.3,8.4,-5.1,.,.
C/C(=N\NC1=NCCN1)c1ccc(N)c([N+](=O)[O-])c1,.,-72.1*,30.6,13.8,.,0.7
CC(=O)c1ccc(NC(=O)c2cc(C)nc3ccccc23)cc1,.,0.9,3.5,-5.0,.,.
CCOC(=O)CSc1ccc(C(=O)NCCCN2CCOCC2)cc1[N+](=O)[O-],.,-68.7*,-1.0,9.6,.,.
COc1ccc(CCn2c(C)nc3c(c(=O)c4ccccc4n3C)c2=O)cc1,-0.1,-1.4,29.2,-6.2,117.3,-0.5
Cc1c(C(=O)Nc2cnccn2)oc2ccccc12,-0.1,4.7,93.2*,-11.4,123.9,-0.5
O=C(NC(=S)Nc1cccc2cccnc12)c1cccs1,-0.1,109.1,69.5*,-20.4,101.0,1.2
Oc1oc(-c2ccccc2)nc1C=NCc1ccncc1,-0.2,-0.4,69.6*,3.7,113.2,-0.6
COc1ccc(/C=C(\NC(=O)c2ccccc2)C(=O)OCC2CCCN3CCCCC23)cc1OC (configuration not stated),-0.3,1.1,-1.7,0.0,102.2,-0.1
Cc1oncc1C(=O)Nc1ccc2ccccc2c1,.,42.2,.,-16.5,.,.
CC(=O)NCC1=C(NC(C)=O)C2CC1C(C)(C)C2C (configuration not stated),-0.1,-53.0*,5.0,0.9,99.5,0.9
CC(C)C[C@H]1CN=C(Nc2ccccc2)N1CC1CCCCCC1,.,.,3.3,.,.,.
Brc1ccccc1-c1nc2c3ccccc3ncn2n1,.,.,65.6*,.,.,.
CCN(CC)C(=S)SCC(=O)Nc1nc(=O)c2ccccc2s1,0.0,-69.6*,3.1,-22.6,101.8,0.6
CCCNC(=O)C1(CC2CC(c3ccccc3)=NO2)CCN(C(=O)C2CCCC2)CC1 (configuration not stated),.,.,-7.3,.,.,.
CC(C)(C)c1ccc(COc2ccsc2C(=O)O)cc1,-0.3,1.9,5.5,-6.0,95.2,0.4
O=C(COC(=O)c1cccs1)c1ccc2c(c1)OCCO2,0.2,-52.2*,-0.8,15.7,55.1,-0.1
Cc1ccc(C(=O)CN2C(=O)c3ccccc3S2(=O)=O)cc1,.,-75.2*,-10.1,-9.3,.,0.9
CC(=O)c1ccc(N2C(=O)CC(N3CCN(S(=O)(=O)c4ccc(C)c(C)c4)CC3)C2=O)cc1 (configuration not stated),.,.,-1.2,.,.,.
